Test results from ChEMBL document CHEMBL1137442, “Synthesis and anticonvulsant evaluation of 4-(4-alkoxylphenyl)-3-ethyl-4H-1,2,4-triazoles as open-chain analogues of 7-alkoxyl-4,5-dihydro[1,2,4]triazolo[4,3-a]quinolines” (Bioorg Med Chem, 2007).
The source made the active and inactive calls.

Key:
Mus musculus [1] = experiment: Anticonvulsant activity against MES-induced seizure in ip dosed C57B/6 mouse by MES test; format: functional; conditions: C57B/6, ip
Outline: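 Mice, groups of 10, given a range of intraperitoneal doses until at least three points fell within 10–90% protection. MES was tested 30 min after dosing, with current applied via corneal electrodes for 0.2 s. Protection was defined as abolition of the hind-leg tonic maximal extension.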

Mus musculus [2] = species: Mus musculus; experiment: Protective index, ratio of TD50 for C57B/6 mouse by rotarod test to ED50 for C57B/6 mouse by MES test; format: functional
[3] = Neurotoxicity in ip dosed C57B/6 mouse after 30 mins by rotarod test; format: toxicity, organism-based; conditions: in vivo
Outline: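 Mice, groups of 10, given a range of ip doses to define 10–90% minimal neurotoxicity. At 30 min after dosing, each mouse was placed on a 1-in. knurled rod rotating at 6 rpm for 1 min. Neurotoxicity meant failure to keep equilibrium in each of three trials.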

Mus musculus [4] = species: Mus musculus; experiment: Anticonvulsant activity against pentylenetetrazole-induced seizure in C57B/6 mouse; format: functional
Outline: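 Pentylenetetrazole 85 mg/kg sc, a dose giving 100% convulsions, was given 30 min after test treatment. Latency and duration of convulsions, plus latency and percentage of lethality, were recorded over the following 1 h. ED50 was the dose preventing tonic convulsions in 50% of treated animals.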

Mus musculus [5] = species: Mus musculus; experiment: Anticonvulsant activity against thiosemicarbazide-induced seizure in C57B/6 mouse; format: functional
Outline: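 Thiosemicarbazide 50 mg/kg ip, a fully convulsant dose, was given 1 h after test treatment. Latency and duration of convulsions, plus lethality latency and percentage, were recorded over 2 h 30 min. ED50 was the dose preventing tonic convulsions in 50% of treated animals.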

Mus musculus [6] = species: Mus musculus; experiment: Anticonvulsant activity against 3-mercaptopropionic acid-induced seizure in C57B/6 mouse; format: functional
Outline: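 3-Mercaptopropionic acid 40 mg/kg in saline was injected sc 1 h after test treatment. Convulsion latency and duration, plus lethality latency and percentage, were recorded over 1 h. ED50 was the dose preventing tonic convulsions in 50% of treated animals.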

Mus musculus [7] = experiment: Anticonvulsant activity against strychnine-induced seizure in C57B/6 mouse at 300 mg/kg; format: functional, organism-based; parameters: dose 300 mg/kg
Outline: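 Strychnine chlorhydrate in saline (1.2 mg/mL, 1 mL/kg) was given sc as a 100%-convulsant dose after compound pretreatment, with the compound tested at 300 mg/kg. Mice were housed individually and observed for 30 min, recording seizure onset time, number of tonic seizures and lethality.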

Mus musculus [8] = species: Mus musculus; experiment: Anticonvulsant activity against isoniazid-induced seizure in C57B/6 mouse; format: functional
Outline: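 Isoniazid was given ip at 250 mg/kg, a dose set by a dose–percent effect curve to convulse 100% of animals. Test compounds were given beforehand. ED50 was the dose protecting 50% of animals from tonic convulsions.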

| SMILES | ED50 (Mus musculus [1]) [mg/kg] | Ratio TD50/ED50 (Mus musculus [2]) | TD50 at 0.5 h [3] [mg/kg] | ED50 (Mus musculus [4]) [mg/kg] | ED50 (Mus musculus [5]) [mg/kg] | ED50 (Mus musculus [6]) [mg/kg] | Activity (Mus musculus [7]) | ED50 (Mus musculus [8]) [mg/kg] |
| --- | --- | --- | --- | --- | --- | --- | --- | --- |
| CCc1nncn1-c1ccc(OCc2c(Cl)cccc2Cl)cc1 | 15.8 | 8.3 | 132 | – | – | – | – | – |
| CCc1nncn1-c1ccc(OCc2c(F)cccc2F)cc1 | 15.8 | 6.9 | 109 | – | – | – | – | – |
| CCCCCCOc1ccc(-n2cnnc2CC)cc1 | 13.2 | 4.7 | 62.1 | – | – | – | – | – |
| CCCCCCCCCCCCOc1ccc(-n2cnnc2CC)cc1 | > 100 | – | – | – | – | – | – | – |
| CCc1nncn1-c1ccc(OCc2ccc(OC)cc2)cc1 | 15.8 | 8.3 | 132 | – | – | – | – | – |
| CCc1nncn1-c1ccc(OCc2ccc(Cl)cc2)cc1 | 19.7 | 10.4 | 137 | – | – | – | – | – |
| CCc1nncn1-c1ccc(OCc2ccc3c(c2)OCO3)cc1 | 20.1 | 9.4 | 189 | – | – | – | – | – |
| CCc1nncn1-c1ccc(OCc2ccc(F)cc2)cc1 | 22.8 | 4 | 91.3 | – | – | – | – | – |
| c1ccc(COc2ccc3c(c2)CCc2nncn2-3)cc1 | 17.3 | 3.5 | 61.4 | – | – | – | – | – |
| CCCCOc1ccc(-n2cnnc2CC)cc1 | > 100 | – | – | – | – | – | – | – |
| CCc1nncn1-c1ccc(OCc2ccccc2)cc1 | 20.8 | 4.9 | 102 | – | – | – | – | – |
| CCCCCCCOc1ccc(-n2cnnc2CC)cc1 | 8.3 | 5.5 | 45.6 | – | – | – | – | – |
| Fc1ccc(COc2ccc3c(c2)CCc2nncn2-3)cc1 | 11.8 | 4.6 | 54.5 | – | – | – | – | – |
| CCOc1ccc(-n2cnnc2CC)cc1 | > 100 | – | – | – | – | – | – | – |
| CCCOc1ccc(-n2cnnc2CC)cc1 | > 100 | – | – | – | – | – | – | – |
| CCc1nncn1-c1ccc(OCc2cccc(Cl)c2)cc1 | 27.4 | 4 | 110 | – | – | – | – | – |
| CCCCCCCCOc1ccc(-n2cnnc2CC)cc1 | 8.8 | 9.3 | 82.2 | 26.4 | 31.7 | 22.8 | inactive | 38.1 |
| CCc1nncn1-c1ccc(OCc2ccccc2F)cc1 | 21.2 | 2.9 | 61.5 | – | – | – | – | – |
| CCCCCCOc1ccc2c(c1)CCc1nncn1-2 | 13.5 | 2.2 | 30.3 | – | – | – | – | – |
| CCc1nncn1-c1ccc(OCc2ccc(C)cc2)cc1 | 25.5 | 4 | 101 | – | – | – | – | – |
| CCc1nncn1-c1ccc(OCc2cccc(F)c2)cc1 | 22.8 | 4 | 91.2 | – | – | – | – | – |
| Cc1ccc(COc2ccc3c(c2)CCc2nncn2-3)cc1 | 20.5 | 3.2 | 65.8 | – | – | – | – | – |
| CCc1nncn1-c1ccc(OCc2ccccc2Cl)cc1 | 13.2 | 5.8 | 76.1 | – | – | – | – | – |
